Experimental data reported in paper PMC5987874 (The Journal of General Physiology, 2018).
Where a chain is given by its changes, count along the chain named.

Assays:
[1] = target: T1, human Hv1 H140A (H^2.40A) (Homo sapiens, UniProt Q96D96, H140A); test: Whole-cell voltage clamp, Zn^2+ modulation of GAQ gating; type: cell-based
T1 sequence (Q96D96 1-273 H140A): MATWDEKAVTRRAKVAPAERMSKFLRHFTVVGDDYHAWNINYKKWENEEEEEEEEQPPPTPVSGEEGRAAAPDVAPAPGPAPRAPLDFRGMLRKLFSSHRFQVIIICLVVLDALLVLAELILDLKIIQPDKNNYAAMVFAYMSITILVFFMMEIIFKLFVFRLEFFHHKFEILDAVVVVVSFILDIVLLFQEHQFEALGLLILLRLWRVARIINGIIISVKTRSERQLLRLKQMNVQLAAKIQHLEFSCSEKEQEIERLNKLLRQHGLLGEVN
In short: (§1)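 Whole-cell patch clamp at ~21°C. Pipette and bath (mM): ~80 TMA-MeSO3, 100 Bis-Tris, 8 HCl, pH 6.5, 310–320 mOsm. ZnCl2 was diluted into bath solution and applied by gravity superfusion, at least 2 min per change. Test step voltage was set per construct from its V0.5. G_STEP = end-of-step current/(V−V_REV). Effect = 1 − G_Zn/G_control, fitted to the Hill equation. IC50 and nH are means ± SEM from separate cells. ΔpIC50 was tested by unpaired t test, P<0.05.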

[2] = target: T2, human Hv1 H193A (H^3.71A) (Homo sapiens, UniProt Q96D96, H193A); test: as above; type: cell-based
T2 sequence (Q96D96 1-273 H193A): T1 sequence (Q96D96 1-273 H140A) with A140H, H193A
In short: as §1

human Hv1 E119H-H140A = target: T3, human Hv1 E119H-H140A (Homo sapiens, UniProt Q96D96, E119H/H140A); test: as above; type: cell-based
T3 sequence (Q96D96 1-273 E119H/H140A): T1 sequence (Q96D96 1-273 H140A) with E119H
In short: as §1

[3] = target: T4, human Hv1 D185H (D^3.61H) (Homo sapiens, UniProt Q96D96, D185H); test: as above; type: cell-based
T4 sequence (Q96D96 1-273 D185H): T1 sequence (Q96D96 1-273 H140A) with A140H, D185H
In short: as §1

[4] = target: T1, human Hv1 H140A (H^2.40A); settings: ref Ramsey et al., 2006; cited from earlier work
[5] = target: T2, human Hv1 H193A (H^3.71A); settings: ref Ramsey et al., 2006; cited from earlier work
[6] = VSTEP 100 mV, calculated as log (IC50)
[7] = read-out: IC50, fit of the mean data to a Hill function, Fig. 2C
[8] = VSTEP 120 mV, calculated as log (IC50)

## [Cl-].[Cl-].[Zn+2] [Zn^2+, ZnCl2]
[1]; Fig. 2C
  nH, fit of the mean data to a Hill function: 0.7
[1]; H140A vs WT
  Mean ΔpIC50 = (pIC50_1 - pIC50_2): −1.02
[1]; VSTEP 100 mV
  Hill value: 0.67
[1]; [6]
  pIC50: −4.41
[1]; [7]
  IC50: 39 µM
[2]; Fig. 2C
  nH, fit of the mean data to a Hill function: 1.0
[2]; H193A vs WT
  Mean ΔpIC50 = (pIC50_1 - pIC50_2): −1.37
[2]; VSTEP 100 mV
  Hill value: 1.04
[2]; [6]
  pIC50: −4.06
[2]; [7]
  IC50: 82.2 µM
Human Hv1 E119H-H140A; E119H-H140A vs H140A
  Mean ΔpIC50 = (pIC50_1 - pIC50_2): 1.81
Human Hv1 E119H-H140A; Fig. 4A
  nH, fit of the mean data to a Hill function: 1.2
Human Hv1 E119H-H140A; VSTEP 120 mV
  Hill value: 2.09
Human Hv1 E119H-H140A; [8]
  pIC50: 6.23
Human Hv1 E119H-H140A; read-out: IC50, fit of the mean data to a Hill function, Fig. 4A
  IC50: 0.67 µM
[3]; Fig. 4D
  nH, fit of the mean data to a Hill function: 0.6
[3]; VSTEP 120 mV
  Hill value: 0.77
[3]; [8]
  pIC50: 5.38
[3]; read-out: IC50, fit of the mean data to a Hill function, Fig. 4D
  IC50: 6.5 µM
[4]
  decrease of Zn^2+ potency by single mutation: 10- to 30 fold
[5]
  decrease of Zn^2+ potency by single mutation: 10- to 30 fold
